# Bioassay records deposited in PubChem by Broad Institute.
# Shown is part of a subset that was picked to be rich in hits.
# GSK3 alpha inh – human GSK-3 alpha kinase inhibition | P49840 | ADP-Glo luminescence, 60 min | inhibition, % at 10 µM | 320,000 compounds, 0.1% hits | AID 2650;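 active = more than half of replicates show inhibition above 20%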;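 note: GST-tagged GSK-3 alpha with peptide substrate and 25 µM ATP; 0% = DMSO neutral wells and 100% = GW8510 positive control wells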
# DYRK1A inh – inhibitors of rat Dyrk1A kinase. ADP-Glo luminescence, NFATc1 peptide. inhibition, % at 12.5 µM. 310,000 compounds, 0.43% hits; in the data active = inhibition above about 50%;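 note: plate controls were vehicle with enzyme for no effect and no enzyme for full effect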
# GSK3beta inhib – inhibitors of human GSK3beta kinase; AID 2097; activity score (negative = inhibition), % at 10 µM; 300,000 compounds, 0.038% hits; P49841; GST-GSK3beta kinase, ADP-Glo luminescence, 60 min; stronger effect = lower value;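 active = more than half of replicate wells score below -50%, meaning over 50% inhibition versus plate controls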;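 note: 0% = median DMSO wells and -100% = median GW8510 positive control wells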
#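 Assay system: GST-fused GSK3beta enzyme, cell-free / Medium: Tris pH 7.5 buffer with MgCl2, DTT, BSA, heparin / Also added: peptide substrate plus 25 µM ATP (final) / Compound: 10 µM single point / Timing: kinase reaction with compound 60 min at room temperature / Detection: ADP-Glo luminescence / Benchmarks: DMSO neutral wells and GW8510 at 20 µM as positive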
# CDK5 p35 inh – CDK5/p35 (human) kinase inhibition; inhibition, % at 10 µM; 330,000 compounds, 0.01% hits; AID 488839; Recombinant CDK5/p35, ADP-Glo luminescence, 60 min; Q00535+Q15078;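 active = highest replicate inhibition of at least 50% and at least 75% of replicates reaching 50%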;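 note: plate controls were DMSO neutral control for no effect and GW8510 at 10 µM for full effect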
# Target sequence (Q00535 whole entry, looked up): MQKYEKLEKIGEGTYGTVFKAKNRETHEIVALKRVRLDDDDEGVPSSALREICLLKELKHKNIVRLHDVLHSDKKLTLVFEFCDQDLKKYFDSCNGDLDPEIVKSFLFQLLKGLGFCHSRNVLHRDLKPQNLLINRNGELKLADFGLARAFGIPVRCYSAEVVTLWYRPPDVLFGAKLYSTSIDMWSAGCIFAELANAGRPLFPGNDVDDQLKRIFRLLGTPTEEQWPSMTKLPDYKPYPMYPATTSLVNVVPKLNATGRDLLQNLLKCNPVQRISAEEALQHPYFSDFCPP
# Target sequence (Q15078 whole entry, looked up): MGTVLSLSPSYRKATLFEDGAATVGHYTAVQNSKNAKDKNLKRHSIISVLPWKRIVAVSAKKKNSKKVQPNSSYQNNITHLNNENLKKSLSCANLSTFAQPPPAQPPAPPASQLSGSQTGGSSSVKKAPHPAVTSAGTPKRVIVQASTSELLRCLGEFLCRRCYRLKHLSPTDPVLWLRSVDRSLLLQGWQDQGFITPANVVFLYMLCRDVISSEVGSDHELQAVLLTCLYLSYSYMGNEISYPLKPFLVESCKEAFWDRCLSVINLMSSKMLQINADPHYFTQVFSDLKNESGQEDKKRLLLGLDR
# STK33 kinase inh – blocks human STK33 kinase activity; purified STK33, MBP phosphorylation, ADP-Glo luminescence; inhibition, % at 10 µM; 320,000 compounds, 0.073% hits; Q9BYT3;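 active = inhibition at or above 25%, using the most active replicate where run in duplicate; inactive = inhibition below 25%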
# Dyrk1A artifact – counter-screen for Dyrk1A inhibitors: ADP-Glo luciferase artifacts | shares compounds with DYRK1A inh | ADP-Glo luciferase artifact assay, no Dyrk1A, luminescence | AC50, µM (doses to about 12 µM), without a hit: at the highest dose activity change, negative = inhibition | 1,300 tested, under 10 active | AID 588348;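 active = fitted half-maximal dose AC50 no more than ten times the top valid tested dose, with luminescence dropping as dose rises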
# Starred values were filed as active, the others as inactive; · = no result given; ! = a repeat was not active.
SMILES,GSK3 alpha inh,DYRK1A inh,GSK3beta inhib,CDK5 p35 inh,STK33 kinase inh,Dyrk1A artifact
COc1ccc(-c2coc3cc(O)ccc3c2=O)cc1O,10.0,56.5*,-12.0,1.6,4.5,9.2%
CCCCn1c(NCCO)nc2ccccc21,1.2,57.8*,2.3,-0.4,-2.4,11.2%
COc1ccc(NCCC(O)c2ccc(Cl)cc2)cc1 (stereo unspecified),-3.0,4.5,1.8,-0.1,0.1,·
CCOc1ccccc1N(CC(=O)Nc1ccccc1F)S(=O)(=O)c1ccccc1,-0.6,2.3,1.5,-0.3,1.6,·
CC(=O)c1cccc(NC(=O)Nc2ccc3c(c2)N(C)C(=O)CS3)c1,-2.3,50.1*,1.8,1.1,4.4,8.1%
CN1CCCC1CCNc1ccc2c(=O)c3ccccc3oc2c1 (stereo unspecified),7.0,16.1,1.8,0.1,12.6,·
COc1ccc(-c2cc(-c3nnc(-c4ccncc4)o3)c3ccccc3n2)cc1,-1.7,-5.8,-1.5,-0.5,-1.8,·
Cn1c(=O)c2c(nc(NCc3ccco3)n2CC(O)COc2ccccc2)n(C)c1=O (stereo unspecified),1.7,56.5*,0.1,-0.8,-2.1,7.6%
Cn1c(N)c(C(=O)CSc2nnc(NC3CCCCC3)s2)c(=O)n(C)c1=O,·,-4.7,·,2.0,·,·
CN1CCc2cc3c(c4c2[C@H]1[C@H](O)c1ccccc1-4)OCO3,16.8,82.3*,-4.5,0.3,9.4,6.3%
CCc1ccc(/C=C2\SC(N3CCCC3)=NC2=O)cc1,0.4,·,-0.1,1.3,0.2,·
Cc1cccc(NC(=O)N2CCCC(CNC(=O)c3ccccc3Cl)C2)c1C (stereo unspecified),2.3,-4.4,-0.5,0.7,-0.9,·
CN(Cc1ccccc1)C(=O)C1CCCN1S(=O)(=O)c1ccc(Cl)cc1 (stereo unspecified),-3.2,5.9,·,-1.9,1.0,·
O=C1Nc2cc(C(=O)NCCCN3CCCC3)ccc2S/C1=C/c1ccccc1F,42.0,-1.3,-66.6*,-1.1,1.2,·
Cc1c(C(N)=O)cc([N+](=O)[O-])cc1[N+](=O)[O-],·,-0.6,·,-0.6,·,·
COc1ccc2cc3cc(C(=O)NCCCN4CCC(C)CC4)oc3nc2c1,7.9,52.8*,·,1.2,-1.2,7.2%
Cc1ccc2c(c1)C(c1ccccc1)N(C(=O)c1ccc3c(c1)OCO3)CC(=O)N2 (stereo unspecified),-2.2,7.2,2.0,0.0,0.8,·
O=C1NC(=O)/C(=C\c2ccc(O)cc2O)S1,24.3,84.8*,-13.0,3.8,35.5*,7.9%
O=C(COC(=O)c1cccs1)c1ccc2ccccc2c1,5.3,50.7*,1.4,0.9,-0.4,7.4%
O=[N+]([O-])c1cc(/C=N/O)ccc1N1CCCC1,·,50.5*,-52.3*,-3.7,13.5,9.0%
c1cncc(-c2nc(NCc3ccco3)c3ccccc3n2)c1,11.2,53.0*,-3.5,0.6,5.2,10.4%
CCOC(=O)c1nc(Nc2cc(C)cc(C)c2)c2ccccc2n1,2.0,-3.1,-0.7,-1.3,-2.3,·
Cc1ccccc1NC(=O)C1CCCN1S(=O)(=O)c1ccc2c(c1)n(C)c(=O)c(=O)n2C (stereo unspecified),0.6,58.1*,2.6,-0.3,-3.2,5.8%
COc1ccc(-c2nc3ccccc3s2)cc1O,3.7,-4.0,-1.8,2.6,3.3,·
Cc1ccccc1Cn1c(-c2cncs2)nc2ccccc21,-0.6,5.5,-5.6,-1.8,-2.2,·
SMILES,GSK3 alpha inh,DYRK1A inh,GSK3beta inhib,CDK5 p35 inh,STK33 kinase inh,Dyrk1A artifact
COc1cc(-c2nc3ccccc3s2)ccc1O,0.0,76.6*,-0.3,2.3,3.6,8.3%
CC(=O)Nc1nonc1NC(C)=O,-2.7,-1.2,0.3,1.0,-2.2,·
Nc1nc(N)nc(-c2ccc(Cl)c(Cl)c2)n1,13.4,84.4*,·,3.9,4.1,6.9%
NC(=O)N/N=C/c1c(O)ccc2oc3c(c12)CCCC3,85.4*,15.4,-6.2,90.2*,74.6*,·
Cc1ccc(-c2nc(NCc3ccco3)c3ccccc3n2)cc1,-1.9,1.8,4.2,0.6,-1.4,·
Cc1ccc(C(=O)Nc2ccc3ccccc3n2)cc1,-2.1,21.0,2.6,0.5,0.9,·
Oc1ccc(/C=N/Nc2ccc(C(F)(F)F)cn2)c(O)c1,0.5,61.1*,-23.2,67.2*,2.4,9.5%
NS(=O)(=O)c1ccc(-c2ccc(/C=C3\NC(=S)NC3=O)o2)cc1,4.4,74.9*,-27.9,5.4,-1.4,8.9%
CCOC(=O)[C@H]1[C@H]2COc3ccc(C)cc3[C@@H]2N2C(=O)c3cc(F)ccc3NC(=O)[C@@]12C,0.7,1.2,·,-0.8,1.1,·
Cc1cccc(NC(=S)NN2CCN(C)CC2)c1,-3.3,53.7*,1.9,0.8,0.2,9.6%
CS(=O)(=O)N1CCC(C(=O)Nc2cc(Cl)cc(Cl)c2)CC1,5.2,0.0,-5.3,-0.1,0.8,·
CCc1ccccc1NS(=O)(=O)c1ccc2[nH]cc(C(=O)NC3CCCC3)c(=O)c2c1,·,1.0,0.8,0.8,·,·
CCN1CCN(Cc2ccc(NC(=O)c3ccc(C)c(/C=C/c4cnc(Nc5cc(N6CCNCC6)nc(C)n5)cn4)c3)cc2C(F)(F)F)CC1,23.9,51.7*,-31.4,5.6,14.5,8.1%
COc1ccc2cc3cc(C(=O)NCCN4CCN(Cc5ccccc5)CC4)oc3nc2c1,2.4,51.7*,5.3,-0.5,-0.3,9.3%
N#Cc1c(N)n(C2OC(CO)C(O)C2O)c2ncnc(N)c12 (stereo unspecified),·,95.5*,·,57.1*,·,9.0%
CCOC(=O)C1=C(C)OC(N)=C(C#N)C1c1ccc(O)c(OC)c1 (stereo unspecified),-1.3,51.4*,-4.1,1.1,-0.1,11.1%
COc1ccc2cc(C(=O)N/N=C/c3cc(OC)c(OC)c(OC)c3)[nH]c2c1,3.1,53.9*,-1.3,0.5,0.0,8.8%
CCCc1cc(-c2[nH]ncc2-c2ccc(C(=O)OCC)o2)c(O)cc1O,-1.1,16.6,-0.1,34.4,1.1,·
O=S(=O)(Nc1cccc(-c2nc3cccnc3s2)c1)c1cccs1,-3.3,0.0,3.8,-5.7,-0.3,·
CCN(CC)CCNc1ccc(C)c2sc3ccc(O)cc3c(=O)c12,·,39.9,·,0.8,·,·
Cc1cc(NCCCn2ccnc2)n2ncc(-c3ccc(Cl)cc3)c2n1,11.9,56.5*,-8.5,1.3,18.1,9.6%
Cc1nc(N)[nH]c(=O)c1CCCNS(=O)(=O)c1ccc([N+](=O)[O-])cc1,·,·,·,-0.1,·,·
O=C(O)c1ccc(-c2ccc(/C=c3/sc4nc5ccccc5n4c3=O)o2)cc1Cl,-3.7,53.9*,0.1,-6.1,0.4,10.8%
Cc1nnc2c3ccccc3c(-c3ccc(O)cc3)nn12,·,-1.8,1.5,-1.3,-0.3,·
COc1ccc(/C=C2\SC(=S)N(C(C)C(=O)NC3C=CS(=O)(=O)C3)C2=O)cc1 (stereo unspecified),-1.8,76.6*,-1.7,0.6,0.3,8.4%
N#CC(C#N)=C1NC(N)=C(C#N)C(c2ccccc2)=C1C#N,39.1,65.5*,-30.8,0.3,9.1,8.0%
